Read-outs that look alike come from different tables or passages of the source.
Legend:
[1] = Stability in dosed-feed formulations; assay type: physicochemical; settings: up to 42 d, RE ≤ ± 10% of day 0 value
[2] = assay type: in vivo, rat; settings: male rats; for group mean daily body weight gain: 7 d; for average daily feed consumption: 7 d exposure; for survival: all exposure groups, 7 d via feed
[3] = assay type: in vivo, mouse; settings: male mice; for group mean daily body weight gain: 7 d; for average daily feed consumption: 7 d exposure; for survival: all exposure groups, 7 d via feed
[4] = male rats, ref Waidyanatha et al., cited from earlier work
in vivo [5] = settings: male, B6C3F1/N, mouse; for half-life: Free Elimination half-life
[6] = assay type: in vivo, rat; settings: male rats, dose-normalized
Summary of the method: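 Male rats (272–308 g, 8–9 weeks), singly caged, received dosed feed ad libitum at 338, 1125 or 3750 ppm for 7 days. Control feed followed, with plasma sampled up to 24 h. Free and deconjugated total test compound were measured by LC-MS/MS. Cmax and AUC came from an extravascular model and were normalized to the daily dose (food consumption, concentration, body weight). Gavage values were taken from earlier single-dose work.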

in vivo [7] = settings: male; for half-life: po, Free Elimination half-life
[8] = gavage 34 mg/kg vs feed 23.4 mg/kg
[9] = gavage 110 mg/kg vs feed 70.5 mg/kg
[10] = gavage 340 mg/kg vs feed 193 mg/kg
[11] = Hsd:Sprague Dawley SD (rat), B6C3F1/N (mouse)

Structure (SMILES)	stability in feed formulations stored at refrigerated temperature [1]	group mean daily body weight gain ([2]; 338 ppm via feed) [g]	average daily feed consumption ([2]; 338 ppm) [g/kg bw/d]	group mean daily body weight gain ([2]; 1125 ppm via feed) [g]	average daily feed consumption ([2]; 1125 ppm) [g/kg bw/d]	survival [2]	group mean daily body weight gain ([3]; 338 ppm via feed) [g]	average daily feed consumption ([3]; 338 ppm) [g/kg bw/d]	group mean daily body weight gain ([3]; 1125 ppm via feed) [g]	average daily feed consumption ([3]; 1125 ppm) [g/kg bw/d]	survival [3]	Total plasma elimination half-lives, range over exposure concentrations (in vivo [5]) [h]	half-life (in vivo [5]; po) [h]	half-life (in vivo [7]; Hsd:Sprague Dawley SD, rat) [h]	also measured
Oc1ccc(C(c2ccc(O)cc2)(C(F)(F)F)C(F)(F)F)cc1 [BPAF, 2,2-bis(4-hydroxyphenyl)perfluoropropane]	confirmed	3.38 ± 3.37	69.2 ± 5.8	2.12 ± 3.68	61.0 ± 11.7	All animals survived until the end of the study	0.3 ± 0.5	207 ± 68	0.1 ± 0.6	211 ± 68	All animals survived until the end of the study	3.49 to 4.18	6.66	7.1	group mean daily body weight gain ([2]; 3750 ppm via feed): −0.4 ± 2.3; average daily feed consumption ([2]; 3750 ppm): 51.5 ± 20.5 g/kg bw/d; group mean daily body weight gain ([3]; 3750 ppm via feed): 0.1 ± 0.7 g; feed consumption, fold higher than pre-study control food consumption ([3]; 3750 ppm, probably due to high spillage rate): 1.7 fold; Gavage AUC/D ([4]; single gavage 34 mg/kg, 2019): 11.7 (h*ng/mL)/(mg/kg); Gavage Cmax/D ([4]; single gavage 34 mg/kg, 2019): 1.79 (ng/mL)/(mg/kg); Gavage AUC/D ([4]; single gavage 110 mg/kg, 2019): 11.2 (h*ng/mL)/(mg/kg); Gavage Cmax/D ([4]; single gavage 110 mg/kg, 2019): 1.29 (ng/mL)/(mg/kg); Gavage AUC/D ([4]; single gavage 340 mg/kg, 2019): 14.2 (h*ng/mL)/(mg/kg); Gavage Cmax/D ([4]; single gavage 340 mg/kg, 2019): 1.62 (ng/mL)/(mg/kg); Ratio (Gavage/Feed) AUC [6, 8]: 2.3; Ratio (Gavage/Feed) Cmax [6, 8]: 3.9; Ratio (Gavage/Feed) AUC [6, 9]: 1.6; Ratio (Gavage/Feed) Cmax [6, 9]: 2.2; Ratio (Gavage/Feed) AUC [6, 10]: 3.7; Ratio (Gavage/Feed) Cmax [6, 10]: 4.9; Total plasma elimination half-lives, fold longer in rats compared to mice (in vivo [7]; [11]): 2-3 fold; Total Elimination half-life (in vivo [7]; Hsd:Sprague Dawley SD, rat): 13.3 h
O=S(=O)(c1ccc(O)cc1)c1ccc(O)cc1 [BPS, 4,4’-sulfonyldiphenol]	confirmed	3.7 ± 4.4	68 ± 2.5	3.7 ± 2.7	68 ± 3.5	All animals survived until the end of the study	0.1 ± 0.4	389 ± 85	0.1 ± 0.3	381 ± 61	All animals survived until the end of the study	6.11 to 7.89	6.11	4.82	group mean daily body weight gain ([2]; 3375 ppm via feed): 2.6 ± 5.9 g; average daily feed consumption ([2]; 3375 ppm): 62 ± 5.1 g/kg bw/d; group mean daily body weight gain ([3]; 3375 ppm via feed): 0.1 ± 0.3 g; average daily feed consumption ([3]; 3375 ppm): 348 ± 131 g/kg bw/d; Gavage Cmax/D ([4]; single gavage 34 mg/kg, 2020): 9.2 (ng/mL)/(mg/kg); Gavage Cmax/D ([4]; single gavage 340 mg/kg, 2020): 9.5 (ng/mL)/(mg/kg); Free Elimination half-life (in vivo [5]; po): 6.82 h; Free and total Cmax, difference between rats and mice (in vivo [7]; [11]): ≤ 2 fold; Free and total plasma elimination half-lives, difference between rats and mice (in vivo [7]; [11]): ≤ 2 fold

— publication PMC7931638 (Xenobiotica; the fate of foreign compounds in biological …, 2020)
